Assay results collected from several papers.
Sample: plasma

| Compound | system | setting | Cmax |
| --- | --- | --- | --- |
| CC(C)(C)c1ccc(O)c(CN(Cc2cc(C(C)(C)C)ccc2O)C2CCC(NC(N)=O)CC2)c1 (centres unmarked) | male C57BL/6 mouse | oral, 10 mg/kg, single dose | 1020 ng/mL |
| COc1ccc([C@@]23Oc4cc(OC)cc(OC)c4[C@]2(O)[C@H](O)[C@H](C(=O)N(C)C)[C@H]3c2ccccc2)cc1 | mouse | intravenous, 5 mg/kg | ~11 µM |
| CC[C@H](C)[C@@H]1NC(=O)[C@@](C)(NC(=O)[C@H](CCCNC(=N)N)NC(=O)[C@H](CC(C)C)NC(=O)[C@@H](NC(=O)[C@H](CCC(N)=O)NC(=O)[C@H](CC(C)C)NC(C)=O)[C@@H](C)O)CCCC=CCCC[C@@](C)(C(=O)N[C@@H](CC(C)C)C(=O)N[C@@H](Cc2ccc3ccccc3c2)C(N)=O)NC(=O)[C@H](CCCNC(=N)N)NC(=O)[C@H](CCC(N)=O)NC1=O | male BALB/c mouse | intravenous, 15 mg/kg | 102 µM |
| Cc1nc(-c2cnc(NC(C)C)n(C)c2=O)ccc1Oc1ccnc(-c2cnn(C)c2)c1 | female mouse | oral, 7.5 mg/kg, single dose | 4450 ng/mL |
| COc1ccc(C(O)COc2ccc(-c3csc(-c4ccc(OCC(O)c5ccc(OC)c(OC)c5)cc4)n3)cc2)cc1OC (centres unmarked) | C57BL/6 mouse | oral, 30 mg/kg | 5980 ng/mL |
| C=CC(=O)N1CC2CC(n3nc(-c4ccc(C(=O)Nc5ccccn5)cc4)c4c(N)ncnc43)CC2C1 (centres unmarked) | SCID mouse | oral, 0.2 mg/kg | 10.5 ng/mL |
| CN1CCC[C@H](CN2c3ccccc3Sc3ccccc32)C1.O=C(O)CCC(=O)O | mouse | oral, 64 mg/kg, single dose | 1540 ng/mL |
| CS(=O)(=O)CCNCc1ccc(-c2ccc3ncnc(Nc4ccc(OCc5cccc(F)c5)c(Cl)c4)c3c2)o1 | nude mouse | oral, 50 mg/kg, single dose | 6470 ng/mL |
